Columns and labels:
EphA4-LBD = EphA4-LBD (Homo sapiens, UniProt P54764); experiment: NMR ligand titration; format: binding; details: result in words
In short: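 Purified human EphA4 ligand-binding domain (LBD), 13Cε-methionine-labelled for the titration, in 50 mM potassium phosphate pH 6.5 with 100 mM NaCl, at 27 °C. 2D [13C,1H]- or [15N,1H]-HSQC spectra of 50 μM LBD were compared with and without test compound. The compound was titrated at 10–50 μM against a DMSO control, and binding was read as chemical-shift changes.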

wt-EphA4 LBD = wt-EphA4 LBD (Homo sapiens, UniProt P54764); experiment: Isothermal titration calorimetry; format: binding; details: result in words
Sequence of wt-EphA4 LBD (P54764 30-209 limits assumed): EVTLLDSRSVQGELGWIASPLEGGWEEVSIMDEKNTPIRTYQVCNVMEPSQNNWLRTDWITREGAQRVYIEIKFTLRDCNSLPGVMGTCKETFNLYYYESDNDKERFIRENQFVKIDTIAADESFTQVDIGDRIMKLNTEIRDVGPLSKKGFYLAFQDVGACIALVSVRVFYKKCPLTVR

Sequence of EphA4-LBD (P54764 30-209 limits assumed): as above

## CC[C@H]1CN2CC[C@]3(C(=O)Nc4ccccc43)[C@@H]2C[C@@H]1/C(=C\OC)C(=O)OC [rhyncophilin]
EphA4-LBD
  binding to EphA4-LBD in NMR assay: inactive
wt-EphA4 LBD
  binding to EphA4-LBD in ITC assay: inactive

Source: PMC6522132 (Cell chemical biology, 2017)
